The values below come from ChEMBL document CHEMBL3751716, “Identification of 5-Methoxyflavone as a Novel DNA Polymerase-Beta Inhibitor and Neuroprotective Agent against Beta-Amyloid Toxicity” (J Nat Prod, 2015).

Calls of active or inactive are those of the source. The rule behind the calls is not given here. A value given as a limit tells only on which side of the number the result lay.

Data set [1] is described as follows: Cytotoxicity against mouse 88TAg fibroblasts assessed as compound level causing reduction of cell viability incubated for 2 hrs by MTT assay. The essentials:
(§1)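 Mouse embryonic fibroblasts, 92TAg (wild type) or 88TAg (pol-β null), were seeded 5 × 10^3/well and serum-deprived at treatment. Compound (5-60 μM) was given 2 h, then a 2 h MMS pulse (500 μM for 92TAg, 250 μM for 88TAg). After washout, compound was re-added and viability read 24 h from start by MTT (0.9 mg/mL, 2 h, 37 °C; DMSO lysis; A570). Means ± SEM, 3-9 determinations.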
A general note: Tetrazolium dyes change colour on reduction, which living cells bring about.

Data set [2] can be described thus: Cytotoxicity against Sprague-Dawley rat cortical neurons at 50 uM by MTT assay. The conditions noted are these: cortical neurone.
Data set [3] addresses DNA polymerase beta (Homo sapiens) (UniProt P06746). The conditions noted are these: 50 uM.
The species entered for data set [4] is Mus musculus. Put plainly: Effect on cell cycle distribution in against mouse 92TAg cells assessed as cell accumulation at S-phase at 8 ug/ml incubated for 15 hrs by propidium iodide staining based cytofluorimetric analysis. Format: functional. The essentials: (§2)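 Mouse embryonic fibroblasts (wild-type 92TAg; pol-β-null 88TAg) grown in DMEM with 10% FBS at 37 °C and 5% CO2. Synchronized in 0.2% FBS medium for 72 h, then returned to 10% FBS medium with compound for 15 h. Cell-cycle phase percentages scored by cytofluorimetry of propidium iodide-labeled cells. Experiments run at least in triplicate, one-way ANOVA.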

For data set [5], the species on record is Mus musculus. Put plainly: Effect on cell cycle distribution in against polymerase-beta knock out mouse 88TAg cells assessed as cell accumulation at S-phase at 8 ug/ml incubated for 15 hrs by propidium iodide staining based cytofluorimetric analysis. The format is functional. The essentials:
as §2

Data set [6] in a line: Cytotoxicity against mouse 88TAg fibroblasts assessed as reduction of cell viability at 60 uM incubated for 2 hrs by MTT assay. The essentials:
as §1

Data set [7] concerns DNA polymerase beta (Mus musculus). Nature of the data set: Inhibition of DNA polymerase-beta in mouse wild-type 92TAg cells assessed as increase in MMS toxicity at 1 to 60 uM incubated for 2 hrs prior to MMS challenge for 2 hrs followed by post wash compound addition measured after 24 hrs by MTT assay.

Regarding `C[C@H](C(=O)O)c1cccc(C(=O)c2ccccc2)c1` [DEXKETOPROFEN], in data set [1], the Activity result was “Non-toxic”.

Consider `c1ccc2c(c1)c1ccccc1n2Cn1c2ccccc2c2ccccc21`, for which the Activity result in data set [1] is “<= 90%”.

`CC1(C)CC[C@]2(C(=O)O)CC[C@]3(C)C(=CC[C@@H]4[C@@]5(C)CC[C@H](O)C(C)(C)[C@@H]5CC[C@]43C)[C@@H]2C1` [OLEANOLIC_ACID]: in data set [2], the Activity result was “Toxic”. Further, the inhibition result in data set [3] was “Active”.

For the molecule `C[C@@]1(CO)[C@H](O)CC[C@@]2(C)[C@H]1CC[C@H]1C[C@@H]3C[C@@]12CC[C@]3(O)CO`, the result in the data set listed under Mus musculus [4] and in the data set listed under Mus musculus [5] was Active.

As for `O=c1cc(-c2ccccc2O)oc2c1ccc1ccccc12`, the Activity entry is “<= 90%” in data set [6] and 10 µM in data set [1].

For `CC1(C)NCCC12C(=O)N(Cc1ccccc1)c1ccccc12` (stereo unspecified), in data set [7], the inhibition result is “inactive”. The Activity entry in data set [1] is “Non-toxic”.

On to `Cc1ccccc1Nc1nc2ccc([N+](=O)[O-])cc2nc1Nc1ccccc1C`, for which the Activity entry in data set [1] was “<= 90%”.
